Screening data (PubChem)
STAT3 inh: inhibitors of IL-6 induced STAT3 signaling. U3A cells, IL-6 STAT3-luciferase reporter, luminescence; host cell line lacks STAT1. AID 862. hit rate 0.89% among 190,000. inhibition, % at 5.5 µM;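 active = inhibition above the mean inhibition across all screened compounds plus 3 SD, cut at about 44% in these data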;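 also: 0% = DMSO only wells and 100% = 100 µM nifuroxazide control wells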
HSP90 refold inh: inhibitors of HSP90 luciferase refolding in rabbit reticulocyte lysate. luciferase refolding luminescence, 3 h. inhibition, % at 5.6 µM. hit rate 0.91% among 290,000;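 active = inhibition above the screen-wide mean plus 3 SD, computed separately per campaign, cut at about 16% in these data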;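 also: 0% = DMSO wells and 100% = 60 µM geldanamycin wells; inhibitors lower the luminescence because luciferase stays unfolded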
STAT1 blocker: STAT1 signaling inhibition | inhibition, % at 5.5 µM | NIH 3T3 STAT1-luciferase reporter, IFN-gamma, luminescence | hit rate 0.35% among 200,000;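 active = inhibition above a set limit, the mean inhibition across all tested compounds plus 3 SD, cut at about 34% in these data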;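 also: 0% = IFN-gamma with DMSO and 100% = IFN-gamma with 300 µM nifuroxazide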
STAT3 activator: activators of IL-6 induced STAT3 signaling; activation (% of control), % at 5.6 µM; AID 871; hit rate 0.91% among 190,000; U3A cells, IL-6 STAT3-luciferase reporter, luminescence; 100% = signal with IL-6 EC80 alone;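 active = activation above the screen-wide mean of compound activation plus 3 SD, cut at about 130% in these data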;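 also: 0% = background luminescence of wells with medium and substrate only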
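Detection: reporter luminescence signal / Assay system: STAT1-lacking human U3A cells, STAT3 luciferase reporter / Incubation: compound pre-incubation 1 h before IL-6, then 6 h stimulation at 37 °C / Control set: IL-6-only high control / Read-out: % activation relative to IL-6 control / Probe or stimulus: Interleukin-6, 33 ng/mL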
PPC-1+TRAIL kill: kills PPC-1 cancer cells in the presence of TRAIL; PPC-1 cells + TRAIL, ATPLite viability luminescence; cell killing (% activity), % at 4 µM or 5 µM; hit rate 0.41% among 220,000;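 active = cell killing above 50% in the first pass at 4 µM, then a duplicate retest at 5 µM averaging 50% or more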;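 also: plate controls were cells with TRAIL plus DMSO for no effect and medium-only wells lacking cells for full effect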
C8 TRAIL sens: caspase-8 TRAIL sensitization; inhibition (viability loss, TRAIL sensitization), % at 10 µM; NB7+C8 cells + TRAIL, ATPlite viability luminescence; hit rate 1% among 360,000;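 active = compounds causing at least 50% loss of cell viability in the single-dose screen, relative to plate controls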
PPC1 cytotox: PPC-1 cell cytotoxicity. shares compounds with PPC-1+TRAIL kill. PPC-1 viability, ATPlite luminescence, overnight. cytotoxicity, % at 5 µM. hit rate 50% among 1,200. AID 1447;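 active = reconfirmed compounds whose average cytotoxicity reaches 50% or more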;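 also: 0% = DMSO-treated cells and 100% = wells holding medium but no cells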
HSP90 confirm: confirmation of HSP90 inhibitors | rabbit reticulocyte lysate, luciferase refolding luminescence, 3 h | inhibition, % at 5.9 µM | hit rate 64% among 2,300 | shares compounds with HSP90 refold inh | AID 1846; in the data active = inhibition above about 18%;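 also: 0% = vehicle wells and 100% = reference inhibitor wells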
FLuc counter: counter-screen for HSP90 inhibitors: inhibitors of firefly luciferase; hit rate 48% among 2,300; inhibition, % at 5.9 µM; shares compounds with HSP90 refold inh; purified native firefly luciferase, luminescence;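 active = inhibition above the mean inhibition of all tested sample wells plus 3 SD, cut at about 10% in these data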;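 also: 0% = DMSO with luciferase and 100% = wells lacking luciferase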
Target sequence (P08659 whole entry, looked up): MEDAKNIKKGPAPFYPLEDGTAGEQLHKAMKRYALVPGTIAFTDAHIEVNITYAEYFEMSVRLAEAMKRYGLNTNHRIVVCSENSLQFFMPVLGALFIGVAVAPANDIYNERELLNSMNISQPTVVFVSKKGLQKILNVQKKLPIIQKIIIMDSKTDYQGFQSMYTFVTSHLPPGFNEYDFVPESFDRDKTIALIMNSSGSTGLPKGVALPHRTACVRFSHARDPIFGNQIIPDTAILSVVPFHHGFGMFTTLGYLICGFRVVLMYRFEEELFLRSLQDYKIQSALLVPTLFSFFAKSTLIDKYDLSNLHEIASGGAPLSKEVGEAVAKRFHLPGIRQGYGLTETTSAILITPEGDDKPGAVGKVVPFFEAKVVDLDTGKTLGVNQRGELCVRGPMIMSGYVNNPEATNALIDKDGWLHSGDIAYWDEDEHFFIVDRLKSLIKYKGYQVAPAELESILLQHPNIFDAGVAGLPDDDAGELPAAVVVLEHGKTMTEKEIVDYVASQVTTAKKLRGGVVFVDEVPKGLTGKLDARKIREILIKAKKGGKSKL
* hit, by the source's call. Only some compounds are listed: those with a hit (about 2.3% of all), similar ones and a draw of the others.

For O=C(CSc1nnc(NC(=O)c2c(F)cccc2F)s1)NCC1CCCO1 (centres undefined) the results were C8 TRAIL sens -3.
C=CCc1cccc2cc(C(=O)O)c(=O)oc12 was read as STAT3 inh -12, HSP90 refold inh 2, STAT1 blocker 2, STAT3 activator 116, PPC-1+TRAIL kill -14 and C8 TRAIL sens -16.
`O=C(CSc1nc(-c2ccccc2)c(-c2ccccc2)[nH]1)NCc1ccco1` gave STAT3 inh 8, HSP90 refold inh 3, STAT1 blocker 13, STAT3 activator 94, PPC-1+TRAIL kill 5 and C8 TRAIL sens 7.
`O=C(NC1CC1)c1ccc(-c2nc3ccccc3s2)s1` gave STAT3 inh 106*, HSP90 refold inh 76*, STAT1 blocker 75*, STAT3 activator 14, PPC-1+TRAIL kill 93*, C8 TRAIL sens 91*, PPC1 cytotox 93*, HSP90 confirm 80* and FLuc counter 77*.
O=C(Cc1cccs1)Nc1ccc(Cl)cc1 was read as STAT3 inh -25, HSP90 refold inh 0, STAT1 blocker 2, STAT3 activator 124, PPC-1+TRAIL kill 3, C8 TRAIL sens -6 and PPC1 cytotox 2.
Screening Cc1csc(N(C)C(=O)CSc2nnc(COc3ccccc3C)o2)n1 returned STAT3 inh -1, HSP90 refold inh -1, STAT1 blocker 3, STAT3 activator 99, PPC-1+TRAIL kill -21, C8 TRAIL sens 20 and PPC1 cytotox -15.
C=CCNC(=O)/C(=C/c1cccc([N+](=O)[O-])c1)NC(=O)c1ccccc1 was read as STAT3 inh -6, HSP90 refold inh 3, STAT1 blocker -19, STAT3 activator 106, PPC-1+TRAIL kill 2, C8 TRAIL sens 3 and PPC1 cytotox 6.
`Clc1ccc(CSc2nc3ccncc3[nH]2)cc1` gave STAT3 inh 81*, HSP90 refold inh 27*, STAT1 blocker 52*, STAT3 activator 37, PPC-1+TRAIL kill 94*, C8 TRAIL sens 92*, PPC1 cytotox 93*, HSP90 confirm 64* and FLuc counter 45*.
Screening O=[N+]([O-])c1ccc(/C=C/c2ccc3ccccc3n2)cc1 returned STAT3 inh 78*, HSP90 refold inh 21*, STAT1 blocker 52*, STAT3 activator 36, PPC-1+TRAIL kill 64*, C8 TRAIL sens 74*, PPC1 cytotox 61*, HSP90 confirm 66* and FLuc counter 54*.
Cc1cccc(N2C(=O)CC(N3CCC(c4nc5ccccc5[nH]4)CC3)C2=O)c1 (centres undefined) was read as STAT3 inh -4, HSP90 refold inh 4, STAT1 blocker 19, STAT3 activator 104, PPC-1+TRAIL kill 25 and C8 TRAIL sens 4.
`CCn1c(C)nc2cc(-c3nc4n(n3)Cc3ccccc3-4)ccc21` gave STAT3 inh 115*, HSP90 refold inh 88*, STAT1 blocker 96*, STAT3 activator 7, PPC-1+TRAIL kill 94*, C8 TRAIL sens 96*, PPC1 cytotox 94*, HSP90 confirm 97* and FLuc counter 92*.
Screening Cc1ccc2nc(-c3ccccc3)cn2c1 returned STAT3 inh 103*, HSP90 refold inh 86*, STAT1 blocker 84*, STAT3 activator 11, PPC-1+TRAIL kill 90*, C8 TRAIL sens 90*, PPC1 cytotox 88*, HSP90 confirm 92* and FLuc counter 83*.
`Cc1ccccc1C(=O)Nc1ccc2c(c1)OCO2` gave STAT3 inh 42, HSP90 refold inh 22*, STAT1 blocker -7, STAT3 activator 69, PPC-1+TRAIL kill 48, C8 TRAIL sens 41, PPC1 cytotox 52*, HSP90 confirm 36* and FLuc counter 15*.
`COCCCN=C1NN=C(c2cc(C)n(Cc3ccco3)c2C)CS1` gave STAT3 inh 3, HSP90 refold inh 5, STAT1 blocker -26, STAT3 activator 98, PPC-1+TRAIL kill 24 and C8 TRAIL sens 11.
`Cc1cc(/C=N/Nc2nc(N)ncc2[N+](=O)[O-])c(C)n1-c1ccccc1F` gave HSP90 refold inh 78*, PPC-1+TRAIL kill 76*, PPC1 cytotox 77*, HSP90 confirm 94* and FLuc counter 89*.
CC1Cc2ccccc2N1S(=O)(=O)c1cnc(Cl)c(Cl)c1 (centres undefined) was read as HSP90 refold inh -1, PPC-1+TRAIL kill 50, C8 TRAIL sens -4 and PPC1 cytotox 45.
C#CCOCCOCCOCCNc1nc(N2CCN(C(=O)[C@H](CCCCN)n3cc([C@@H](N)CC(C)C)nn3)CC2)nc(N2CCN(C(=O)[C@H](Cc3cc4ccccc4[nH]3)n3cc([C@@H](N)Cc4ccc(O)cc4)nn3)CC2)n1 was read as HSP90 refold inh 3, STAT1 blocker -4, PPC-1+TRAIL kill 9 and C8 TRAIL sens -17.
For O=C(NCC(=O)N1CCCCC1)c1ccc(Br)o1 the results were HSP90 refold inh 2 and C8 TRAIL sens -10.
`Cc1cc(NC(=O)CSc2nccn2-c2cccc(F)c2)no1` gave C8 TRAIL sens 6.
`c1c2c(cc3sc(N4CCOCC4)nc13)OCCO2` gave STAT3 inh 89*, HSP90 refold inh 62*, STAT1 blocker 51*, STAT3 activator 23, PPC-1+TRAIL kill 63*, C8 TRAIL sens 78*, PPC1 cytotox 60*, HSP90 confirm 85* and FLuc counter 78*.
Screening O=C(O)c1cccc(S(=O)(=O)Nc2ccc(-c3ccccc3)cc2)c1 returned C8 TRAIL sens -13.
Cc1ccc(Cc2c(-c3ccc(C#N)cc3)nc3c(C)cc(Br)cn23)cc1 was read as C8 TRAIL sens 4.
Screening COc1ccc2cc(-c3cc(C(=O)O)c4ccccc4n3)ccc2c1 returned STAT3 inh 95*, HSP90 refold inh 28*, STAT1 blocker 73*, STAT3 activator 17, PPC-1+TRAIL kill 96*, C8 TRAIL sens 95*, PPC1 cytotox 96*, HSP90 confirm 64* and FLuc counter 38*.
Screening Cc1nn(C(C)(C)C)c(C)c1/C=N/OC(=O)Nc1ccc(Cl)cc1 returned HSP90 refold inh 86*, PPC-1+TRAIL kill 85*, C8 TRAIL sens 88*, PPC1 cytotox 86*, HSP90 confirm 86* and FLuc counter 87*.
CCOC(=O)/C(=N\NC(=O)c1ccccc1)c1ccccc1 was read as STAT3 inh 21, HSP90 refold inh 3, STAT1 blocker 11, STAT3 activator 86, PPC-1+TRAIL kill 8 and C8 TRAIL sens -3.
Screening Cc1nc2cc(NC(=O)Nc3ccccc3Cl)ccc2n1C returned STAT3 inh 84*, HSP90 refold inh 32*, STAT1 blocker 40*, STAT3 activator 30, PPC-1+TRAIL kill 71*, C8 TRAIL sens 73*, PPC1 cytotox 72*, HSP90 confirm 59* and FLuc counter 38*.
